Results as given in ChEMBL document CHEMBL1122496, “A new class of nonhormonal pregnancy-terminating agents. Synthesis and contragestational activity of 3,5-diaryl-s-triazoles” (J Med Chem, 1983).

Columns and labels:
Cricetinae gen. sp. [1] = assay: (§1) Pregnancy-terminating activity in hamster when administered sc; assay type: functional
Cricetinae gen. sp. [2] = assay: Pregnancy-terminating activity in hamster when administered perorally; assay type: functional, Cricetulus griseus; details: po
Rattus norvegicus [3] = assay: Pregnancy-terminating activity in rat when administered po; assay type: functional
Rattus norvegicus [4] = assay: Pregnancy-terminating activity in rat when administered sc; assay type: functional
Method in brief: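 Pregnant rats were dosed once daily for 5 consecutive days, from day 6 to day 10. Compound was given in sesame oil containing 20% benzyl benzoate to groups of 5–30 animals at three to six dose levels.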

Cricetinae gen. sp. [5] = assay: as §1; assay type: functional, Cricetulus griseus
Method in brief: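 Pregnant hamsters were dosed daily for 5 consecutive days, from day 4 to day 8. Compound was given in sesame oil with 20% benzyl benzoate to groups of 5–30 animals at three to six dose levels. ED50 is the dose that ended pregnancy in half of the animals.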

[6] = Solubility in sesame oil containing 20% of benzyl benzoate; assay type: physicochemical
Rattus norvegicus [7] = assay: Pregnancy-terminating activity in Rat when administered sc; assay type: functional
Method in brief: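 Pregnant rats were dosed once daily for 5 consecutive days, from day 6 to day 10. Compound was given in sesame oil containing 20% benzyl benzoate to groups of 5–30 animals at three to six dose levels. ED50 is the dose that terminated pregnancy in 50% of the animals.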

[8] = Cricetinae gen. sp., sc, read-out: ED50

Compound `Cc1ccccc1-c1nc(-c2ccc(N(C)C)cc2)n[nH]1` has an ED50 (Cricetinae gen. sp. [1]; [8]) of 10 mg/kg.

Compound `Cc1cccc(-c2n[nH]c(-c3ccccc3)n2)c1` has an ED50 (Cricetinae gen. sp. [1]; [8]) greater than 20 mg/kg.

Compound `CCc1ccccc1-c1n[nH]c(-c2ccc(OC)cc2)n1` has an ED50 (Cricetinae gen. sp. [1]; [8]) of 0.15 mg/kg and an ED50 (Cricetinae gen. sp. [2]) of 5 mg/kg.

With `Cc1cc(Cl)ccc1-c1n[nH]c(-c2ccccc2)n1` the ED50 (Cricetinae gen. sp. [1]; [8]) was 0.14 mg/kg and the ED50 (Cricetinae gen. sp. [2]) was 4 mg/kg.

In the case of `CCOc1cccc(-c2n[nH]c(-c3ccccc3CC)n2)c1`, the ED50 (Rattus norvegicus [3]) is reported as greater than 10 mg/kg, the ED50 (Rattus norvegicus [4]) is reported as 0.3 mg/kg and the ED50 (Cricetinae gen. sp. [1]; [8]) is reported as 0.04 mg/kg. For the same compound, the ED50 (Cricetinae gen. sp. [2]) was 4 mg/kg.

For `c1ccc(-c2nc3n(n2)Cc2ccccc2-3)cc1`, the ED50 (Cricetinae gen. sp. [5]) was 3.5 mg/kg, the Solubility [6] was ~ 30 mg ml-1 and the ED50 (Rattus norvegicus [7]) was 1.8 mg/kg.

For `c1ccc(-c2nc3n(n2)CCc2ccccc2-3)cc1`, the ED50 (Cricetinae gen. sp. [5]) was 1 mg/kg, the Solubility [6] was ~ 100 mg ml-1 and the ED50 (Rattus norvegicus [7]) was 16 mg/kg.

Compound `Cc1ccc(C)c(-c2n[nH]c(-c3ccccc3)n2)c1` has an ED50 (Cricetinae gen. sp. [1]; [8]) greater than 10 mg/kg.

`Cc1ccccc1-c1n[nH]c(-c2ccc(-c3ccccc3)cc2)n1` showed an ED50 (Cricetinae gen. sp. [1]; [8]) of 10 mg/kg.

In the case of `CCc1ccccc1-c1n[nH]c(-c2cc(OC)cc(OC)c2)n1`, the ED50 (Cricetinae gen. sp. [1]; [8]) is reported as 10 mg/kg.

For `CCc1ccccc1-c1n[nH]c(-c2cccc(F)c2)n1`, the ED50 (Cricetinae gen. sp. [1]; [8]) was 0.4 mg/kg and the ED50 (Cricetinae gen. sp. [2]) was greater than 5 mg/kg.

`COc1cccc(-c2n[nH]c(-c3ccccc3CO)n2)c1` showed an ED50 (Cricetinae gen. sp. [1]; [8]) of 0.08 mg/kg and an ED50 (Cricetinae gen. sp. [2]) of 15 mg/kg.

Compound `C=CCOc1cccc(-c2nc(-c3ccccc3C)n[nH]2)c1` has an ED50 (Cricetinae gen. sp. [1]; [8]) of 0.15 mg/kg and an ED50 (Cricetinae gen. sp. [2]) of 5 mg/kg.

With `Cc1ccccc1-c1n[nH]c(-c2ccc(F)cc2)n1` the ED50 (Cricetinae gen. sp. [1]; [8]) was 3.5 mg/kg.

Compound `COc1cccc(-c2n[nH]c(-c3ccc(C)cc3C)n2)c1` has an ED50 (Rattus norvegicus [3]) greater than 10 mg/kg, an ED50 (Rattus norvegicus [4]) of 0.6 mg/kg and an ED50 (Cricetinae gen. sp. [1]; [8]) of 0.04 mg/kg. It also gave an ED50 (Cricetinae gen. sp. [2]) of 10 mg/kg.

In the case of `Cc1ccc(Cl)cc1-c1n[nH]c(-c2ccccc2)n1`, the ED50 (Cricetinae gen. sp. [1]; [8]) is reported as 1.2 mg/kg.

Work on `COc1cccc(-c2n[nH]c(-c3cccc(C)c3)n2)c1` yielded an ED50 (Cricetinae gen. sp. [1]; [8]) of 15 mg/kg.

With `c1ccc(-c2nc3c4ccccc4ccn3n2)cc1` the Solubility [6] was ~ 10 mg ml-1, the ED50 (Rattus norvegicus [7]) was 2.5 mg/kg and the ED50 (Cricetinae gen. sp. [1]; [8]) was 0.25 mg/kg.

`CCCCc1ccccc1-c1n[nH]c(-c2cccc(OC)c2)n1` showed an ED50 (Cricetinae gen. sp. [1]; [8]) of 12 mg/kg and an ED50 (Cricetinae gen. sp. [2]) of 10 mg/kg.

For `CCc1ccccc1-c1n[nH]c(-c2cccc(C)c2C)n1`, the ED50 (Cricetinae gen. sp. [1]; [8]) was 2 mg/kg.

With `COc1cccc(-c2n[nH]c(-c3ccccc3C=O)n2)c1` the ED50 (Cricetinae gen. sp. [1]; [8]) was 0.1 mg/kg and the ED50 (Cricetinae gen. sp. [2]) was 10 mg/kg.

For `Cc1ccccc1-c1n[nH]c(-c2ccc(Cl)cc2)n1`, the ED50 (Cricetinae gen. sp. [1]; [8]) was 4 mg/kg.

`CCc1ccccc1-c1n[nH]c(-c2ccc(OC)c(OC)c2)n1` showed an ED50 (Cricetinae gen. sp. [1]; [8]) of 0.05 mg/kg and an ED50 (Cricetinae gen. sp. [2]) greater than 5 mg/kg.

Work on `CCc1ccccc1-c1n[nH]c(-c2cccc(OC)c2OC)n1` yielded an ED50 (Cricetinae gen. sp. [1]; [8]) of 10 mg/kg.

With `CCc1ccccc1-c1n[nH]c(-c2cccc(-c3ccccc3)c2)n1` the ED50 (Cricetinae gen. sp. [1]; [8]) was 10 mg/kg and the ED50 (Cricetinae gen. sp. [2]) was 10 mg/kg.

Compound `COc1ccc(C)c(-c2n[nH]c(-c3ccccc3)n2)c1` has an ED50 (Cricetinae gen. sp. [1]; [8]) greater than 10 mg/kg.

With `COc1cccc(-c2n[nH]c(-c3cc(OC)ccc3C)n2)c1` the ED50 (Cricetinae gen. sp. [1]; [8]) was 1 mg/kg.

`Cc1ccccc1-c1n[nH]c(-c2ccccc2Cl)n1` showed an ED50 (Cricetinae gen. sp. [1]; [8]) of 15 mg/kg.

For `COc1ccc(-c2n[nH]c(-c3ccccc3)n2)c(C)c1`, the ED50 (Cricetinae gen. sp. [1]; [8]) was greater than 10 mg/kg.

`Cc1cccc(-c2n[nH]c(-c3ccccc3C)n2)c1` showed an ED50 (Cricetinae gen. sp. [1]; [8]) of 4 mg/kg.

In the case of `COc1cccc(-c2n[nH]c(-c3ccc(Cl)cc3C)n2)c1`, the ED50 (Rattus norvegicus [3]) is reported as greater than 10 mg/kg, the ED50 (Rattus norvegicus [4]) is reported as 0.5 mg/kg and the ED50 (Cricetinae gen. sp. [1]; [8]) is reported as 0.04 mg/kg. For the same compound, the ED50 (Cricetinae gen. sp. [2]) was 5 mg/kg.

Work on `CCc1ccccc1-c1n[nH]c(-c2ccc3c(c2)OCO3)n1` yielded an ED50 (Rattus norvegicus [3]) of roughly 20 mg/kg, an ED50 (Rattus norvegicus [4]) of 0.6 mg/kg and an ED50 (Cricetinae gen. sp. [1]; [8]) of 0.03 mg/kg. For the same compound, the ED50 (Cricetinae gen. sp. [2]) was 3 mg/kg.

Compound `C=CCOc1cccc(-c2nc(-c3ccccc3CC)n[nH]2)c1` has an ED50 (Cricetinae gen. sp. [1]; [8]) of 0.12 mg/kg and an ED50 (Cricetinae gen. sp. [2]) of 5 mg/kg.

With `Cc1ccc(-c2n[nH]c(-c3ccccc3)n2)cc1` the ED50 (Cricetinae gen. sp. [1]; [8]) was greater than 20 mg/kg.

Compound `Cc1ccccc1-c1n[nH]c(-c2cccc(C(F)(F)F)c2)n1` has an ED50 (Cricetinae gen. sp. [1]; [8]) of 0.6 mg/kg and an ED50 (Cricetinae gen. sp. [2]) greater than 20 mg/kg.

`CCOc1cccc(-c2n[nH]c(-c3ccccc3C)n2)c1` gave an ED50 (Cricetinae gen. sp. [1]; [8]) of 0.06 mg/kg and an ED50 (Cricetinae gen. sp. [2]) of 5 mg/kg.

In the case of `Cc1ccc(-c2n[nH]c(-c3ccccc3C)n2)cc1`, the ED50 (Cricetinae gen. sp. [1]; [8]) is reported as 20 mg/kg.

With `COc1cccc(-c2n[nH]c(-c3ccccc3C(C)C)n2)c1` the ED50 (Cricetinae gen. sp. [1]; [8]) was 4 mg/kg and the ED50 (Cricetinae gen. sp. [2]) was 10 mg/kg.

`Cc1ccc(-c2n[nH]c(-c3ccccc3)n2)c(C)c1` showed an ED50 (Cricetinae gen. sp. [1]; [8]) of 0.2 mg/kg and an ED50 (Cricetinae gen. sp. [2]) greater than 5 mg/kg.

Work on `COc1cccc(-c2n[nH]c(-c3ccc(C)cc3)n2)c1` yielded an ED50 (Cricetinae gen. sp. [1]; [8]) of 7 mg/kg.

`Cc1ccccc1-c1n[nH]c(-c2ccccc2C)n1` gave an ED50 (Cricetinae gen. sp. [1]; [8]) of 0.7 mg/kg and an ED50 (Cricetinae gen. sp. [2]) greater than 10 mg/kg.

For `COc1cccc(-c2n[nH]c(-c3cc(Cl)ccc3C)n2)c1`, the ED50 (Cricetinae gen. sp. [1]; [8]) was 0.35 mg/kg.

`COc1cccc(-c2n[nH]c(-c3cc(C)ccc3C)n2)c1` gave an ED50 (Cricetinae gen. sp. [1]; [8]) of 2.5 mg/kg.

With `c1ccc(-c2n[nH]c(-c3ccccc3)n2)cc1` the ED50 (Cricetinae gen. sp. [1]; [8]) was 6 mg/kg and the ED50 (Cricetinae gen. sp. [2]) was 10 mg/kg.

With `Cc1ccccc1-c1n[nH]c(-c2cccc(Cl)c2)n1` the ED50 (Cricetinae gen. sp. [1]; [8]) was 0.6 mg/kg and the ED50 (Cricetinae gen. sp. [2]) was greater than 20 mg/kg.

Compound `CC(C)c1ccccc1-c1n[nH]c(-c2ccccc2)n1` has an ED50 (Cricetinae gen. sp. [1]; [8]) of 10 mg/kg.

`COc1ccccc1-c1n[nH]c(-c2ccccc2C)n1` gave an ED50 (Cricetinae gen. sp. [1]; [8]) of 0.5 mg/kg and an ED50 (Cricetinae gen. sp. [2]) greater than 5 mg/kg.

Work on `CCCCc1ccccc1-c1n[nH]c(-c2ccccc2)n1` yielded an ED50 (Cricetinae gen. sp. [1]; [8]) of 17 mg/kg.

With `COc1cccc(-c2n[nH]c(-c3ccccc3C)n2)c1` the ED50 (Cricetinae gen. sp. [1]; [8]) was 0.08 mg/kg and the ED50 (Cricetinae gen. sp. [2]) was 5 mg/kg.

In the case of `CCc1ccccc1-c1n[nH]c(-c2ccccc2)n1`, the ED50 (Cricetinae gen. sp. [1]; [8]) is reported as 0.15 mg/kg and the ED50 (Cricetinae gen. sp. [2]) is reported as 5 mg/kg.

For `Cc1ccccc1-c1n[nH]c(-c2ccccc2)n1`, the ED50 (Rattus norvegicus [3]) was 50 mg/kg, the Solubility [6] was greater than 100 mg/mL and the ED50 (Rattus norvegicus [4]) was 2 mg/kg. It also gave an ED50 (Rattus norvegicus [7]) of 2 mg/kg, an ED50 (Cricetinae gen. sp. [1]) of 0.3 mg/kg and an ED50 (Cricetinae gen. sp. [1]; [8]) of 0.3 mg/kg. For the same compound, the ED50 (Cricetinae gen. sp. [2]) was 10 mg/kg.

Compound `COc1cccc(-c2nc(-c3ccc(OC)cc3C)n[nH]2)c1` has an ED50 (Cricetinae gen. sp. [1]; [8]) of 0.2 mg/kg and an ED50 (Cricetinae gen. sp. [2]) greater than 5 mg/kg.
